In ChEMBL document CHEMBL4038311, “An Ursolic Acid Derived Small Molecule Triggers Cancer Cell Death through Hyperstimulation of Macropinocytosis” (J Med Chem, 2017) one finds viability and Activity data, which are given here for 13 compounds.

Active and inactive are the calls of the source. The rule behind the calls is not given here.

Experiment [1] deals with HT-1080. Briefly: Anticancer activity against human HT1080 cells assessed as cell viability at 20 uM after 48 hrs by CCK8 assay relative to control. It is filed as functional. The conditions noted are these: HT-1080, 48 h, read-out: Activity. Summed up: (§1)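 Cells (5000/well, pre-incubated overnight) exposed to 20 µM for 48 h. CCK-8 absorbance read at 450 nm. Viability given as percent of vehicle (DMSO) control, mean ± SD. Six parallel wells per condition, at least three independent repeats.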
A general note: Formazan colour is commonly taken as a measure of viable cells.

For experiment [2], the system named is HeLa. Kind of experiment: Anticancer activity against human HeLa cells assessed as vacuole formation at 20 uM after 24 hrs by phase contrast microscopic analysis. It is filed as functional, cell-based.
Experiment [3] relates to HepG2. Briefly: Anticancer activity against human HepG2 cells assessed as vacuole formation at 20 uM after 24 hrs by phase contrast microscopic analysis. It is filed as functional, cell-based.
In experiment [4] the test system is HT-1080. Kind of experiment: Anticancer activity against human HT1080 cells assessed as vacuole formation at 20 uM after 24 hrs by phase contrast microscopic analysis. Type of experiment: functional, cell-based.
Experiment [5] has as its system MCF7. Kind of experiment: Anticancer activity against human MCF7 cells assessed as vacuole formation at 20 uM after 24 hrs by phase contrast microscopic analysis. Type of experiment: functional, cell-based.
Experiment [6] has as its system SK-N-MC. Kind of experiment: Anticancer activity against human SK-N-MC cells assessed as vacuole formation at 20 uM after 24 hrs by phase contrast microscopic analysis. Type of experiment: functional, cell-based.
Experiment [7] concerns HeLa. Kind of experiment: Anticancer activity against human HeLa cells assessed as cell viability at 20 uM after 48 hrs by CCK8 assay relative to control. It is filed as functional. The conditions noted are these: read-out: Activity. In outline:
as §1

Experiment [8] relates to HepG2. Briefly: Anticancer activity against human HepG2 cells assessed as cell viability at 20 uM after 48 hrs by CCK8 assay relative to control. It is filed as functional. To be noted: HepG2, 48 h, read-out: Activity. Summed up: as §1
The subject of experiment [9] is MCF7. Kind of experiment: Anticancer activity against human MCF7 cells assessed as cell viability at 20 uM after 48 hrs by CCK8 assay relative to control. It is filed as functional. To be noted: MCF7, 48 h, read-out: Activity. In outline:
as §1

The subject of experiment [10] is SK-N-MC. Briefly: Anticancer activity against human SK-N-MC cells assessed as cell viability at 20 uM after 48 hrs by CCK8 assay relative to control. It is filed as functional. To be noted: read-out: Activity. In outline: as §1
Experiment [11] has as its system HeLa. Kind of experiment: Anticancer activity against human HeLa cells assessed as decrease in cell viability at 100 nM preincubated cells with Z-VAD-FMK for 1 hr followed by compound addition measured after 48 hrs by CCK8 assay. It is filed as functional, cell-based.
Experiment [12] has as its system HeLa. Briefly: Induction of apoptosis in human HeLa cells assessed as increase in cleaved caspase-3 levels at 100 nM after 24 to 48 hrs by Western blot analysis. It is filed as functional, cell-based.
The test system of experiment [13] is HeLa. Briefly: Induction of apoptosis in human HeLa cells assessed as increase in cleaved PARP1 levels at 100 nM after 24 to 48 hrs by Western blot analysis. It is filed as functional, cell-based.

Consider `C[C@H]1[C@H](C)CC[C@]2(C(=O)O)CC[C@]3(C)C(=CC[C@@H]4[C@@]5(C)Cc6c(C(F)(F)F)nn(C)c6C(C)(C)[C@@H]5CC[C@]43C)[C@H]12`, for which the viability at 20 µM was determined as 35.8% with HT-1080 [1]; 44.9% in the experiment on HeLa [7]; 46% with HepG2 [8]; 47.6% in the experiment with MCF7 [9]; 67.4% with SK-N-MC [10]. In addition, the outcome in the experiment with HeLa [2], with HepG2 [3], in the experiment on HT-1080 [4], with MCF7 [5] and in the experiment with SK-N-MC [6] was Active.

For the compound `CCOC(=O)Cn1ncc2c1C(C)(C)[C@@H]1CC[C@]3(C)[C@H](CC=C4[C@@H]5[C@@H](C)[C@H](C)CC[C@]5(C(=O)O)CC[C@]43C)[C@@]1(C)C2`, the viability at 20 µM came out at 55.2% in the experiment on HT-1080 [1]; 44.2% in the experiment on HeLa [7]; 43.7% in the experiment on HepG2 [8]; 28.9% in the experiment on MCF7 [9]; 66.6% in the experiment on SK-N-MC [10]. In addition, the result in the experiment with HeLa [2], with HepG2 [3], in the experiment with HT-1080 [4], with MCF7 [5] and with SK-N-MC [6] was inactive.

Turning to `C[C@H]1[C@H](C)CC[C@]2(C(=O)O)CC[C@]3(C)C(=CC[C@@H]4[C@@]5(C)Cc6cnn(-c7cccc(F)c7)c6C(C)(C)[C@@H]5CC[C@]43C)[C@H]12`, the viability at 20 µM in the experiment with HT-1080 [1] was 33.5%; in the experiment on HeLa [7], 33.3%; with HepG2 [8] it was 29.5%; with MCF7 [9], 46.6%; in the experiment on SK-N-MC [10] it was 24.6%. The result in the experiment with HeLa [2], in the experiment on HepG2 [3], in the experiment with HT-1080 [4], with MCF7 [5] and with SK-N-MC [6] was inactive.

As to `C[C@H]1[C@H](C)CC[C@]2(C(=O)O)CC[C@]3(C)C(=CC[C@@H]4[C@@]5(C)Cc6cnn(CC7CC7)c6C(C)(C)[C@@H]5CC[C@]43C)[C@H]12`, the viability at 20 µM was found to be 23.5% in the experiment on HT-1080 [1]; 19.9% with HeLa [7]; 33.9% in the experiment on HepG2 [8]; 33.4% with MCF7 [9]; 33.9% with SK-N-MC [10]. The result in the experiment with HeLa [2], in the experiment with HepG2 [3], in the experiment on HT-1080 [4], with MCF7 [5] and with SK-N-MC [6] was inactive.

As to `C[C@H]1[C@H](C)CC[C@]2(C(=O)O)CC[C@]3(C)C(=CC[C@@H]4[C@@]5(C)Cc6cnn(C)c6C(C)(C)[C@@H]5CC[C@]43C)[C@H]12`, the viability at 20 µM in the experiment on HT-1080 [1] stood at 35.8%; in the experiment on HeLa [7] it was 44.9%; with HepG2 [8], 46%; with MCF7 [9], 47.6%; in the experiment on SK-N-MC [10], 67.4%. The outcome in the experiment with HeLa [2], with HepG2 [3], in the experiment on HT-1080 [4], in the experiment with MCF7 [5] and in the experiment on SK-N-MC [6] was Active.

Regarding `C[C@H]1[C@H](C)CC[C@]2(C(=O)O)CC[C@]3(C)C(=CC[C@@H]4[C@@]5(C)Cc6cnn(C7CCCC7)c6C(C)(C)[C@@H]5CC[C@]43C)[C@H]12`, the viability at 20 µM in the experiment with HT-1080 [1] amounted to 27.9%; in the experiment on HeLa [7] it was 30.8%; in the experiment on HepG2 [8], 44.6%; in the experiment on MCF7 [9], 36.2%; in the experiment with SK-N-MC [10], 31.4%. Also, the result in the experiment on HeLa [2], in the experiment on HepG2 [3], in the experiment on HT-1080 [4], in the experiment on MCF7 [5] and in the experiment on SK-N-MC [6] was Active.

Regarding `C[C@H]1[C@H](C)CC[C@]2(C(=O)O)CC[C@]3(C)C(=CC[C@@H]4[C@@]5(C)Cc6cnn(-c7ccc(F)cc7)c6C(C)(C)[C@@H]5CC[C@]43C)[C@H]12`, the viability at 20 µM was determined as 27.3% with HT-1080 [1]; 24.4% with HeLa [7]; 58.6% with HepG2 [8]; 34.3% in the experiment with MCF7 [9]; 39.4% with SK-N-MC [10]. For the same compound, the outcome in the experiment with HeLa [2], in the experiment on HepG2 [3], with HT-1080 [4], in the experiment with MCF7 [5] and in the experiment on SK-N-MC [6] was Active.

As for `C[C@H]1[C@H](C)CC[C@]2(C(=O)O)CC[C@]3(C)C(=CC[C@@H]4[C@@]5(C)Cc6cnn(-c7ccccc7)c6C(C)(C)[C@@H]5CC[C@]43C)[C@H]12`, the viability at 20 µM amounted to 38.7% in the experiment on HT-1080 [1]; 40.9% in the experiment on HeLa [7]; 60.1% in the experiment on HepG2 [8]; 46.5% in the experiment on MCF7 [9]; 57.4% in the experiment on SK-N-MC [10]. The result in the experiment with HeLa [2], with HepG2 [3], in the experiment with HT-1080 [4], in the experiment on MCF7 [5] and with SK-N-MC [6] was inactive.

As for `CC(=O)O[C@H]1C(=O)[C@@]2(C)[C@H]([C@H](OC(=O)c3ccccc3)[C@]3(O)C[C@H](OC(=O)[C@H](O)[C@@H](NC(=O)c4ccccc4)c4ccccc4)C(C)=C1C3(C)C)[C@]1(OC(C)=O)CO[C@@H]1C[C@@H]2O`, the outcome in the experiment on HeLa [11] was inactive. The result with HeLa [12] and in the experiment with HeLa [13] was Active.

Regarding `C[C@H]1[C@H](C)CC[C@]2(C(=O)O)CC[C@]3(C)C(=CC[C@@H]4[C@@]5(C)Cc6cnn(CCO)c6C(C)(C)[C@@H]5CC[C@]43C)[C@H]12`, the viability at 20 µM in the experiment on HT-1080 [1] amounted to 39%; in the experiment on HeLa [7], 47%; in the experiment on HepG2 [8], 57%; with MCF7 [9], 40.5%; with SK-N-MC [10], 63.3%. For the same compound, the outcome in the experiment on HeLa [2], in the experiment on HepG2 [3], in the experiment on HT-1080 [4], in the experiment on MCF7 [5] and in the experiment with SK-N-MC [6] was inactive.

On to `C[C@H]1[C@H](C)CC[C@]2(C(=O)O)CC[C@]3(C)C(=CC[C@@H]4[C@@]5(C)CC[C@H](O)C(C)(C)[C@@H]5CC[C@]43C)[C@H]12` [URSOLIC ACID], for which the viability at 20 µM with HT-1080 [1] amounted to 39.4%; with HeLa [7], 43.3%; in the experiment on HepG2 [8], 34.1%; in the experiment on MCF7 [9] it was 57.6%; in the experiment with SK-N-MC [10] it was 67.2%. Further, the result with HeLa [2], in the experiment with HepG2 [3], in the experiment on HT-1080 [4], in the experiment on MCF7 [5] and with SK-N-MC [6] was inactive.

Regarding `C[C@H]1[C@H](C)CC[C@]2(C(=O)O)CC[C@]3(C)C(=CC[C@@H]4[C@@]5(C)Cc6cnn(-c7ccncc7)c6C(C)(C)[C@@H]5CC[C@]43C)[C@H]12`, the viability at 20 µM in the experiment with HT-1080 [1] came out at 30.9%; with HeLa [7], 54.2%; in the experiment with HepG2 [8], 56.8%; in the experiment with MCF7 [9], 39.7%; in the experiment on SK-N-MC [10], 79.9%. Also, the result with HeLa [2], in the experiment with HepG2 [3], with HT-1080 [4], with MCF7 [5] and in the experiment with SK-N-MC [6] was inactive.

Consider `C[C@H]1[C@H](C)CC[C@]2(C(=O)O)CC[C@]3(C)C(=CC[C@@H]4[C@@]5(C)Cc6cnn(-c7cccc(C#N)c7)c6C(C)(C)[C@@H]5CC[C@]43C)[C@H]12`, for which the viability at 20 µM with HT-1080 [1] was 37.5%; in the experiment with HeLa [7], 37.3%; in the experiment on HepG2 [8] it was 29.3%; in the experiment on MCF7 [9], 28.1%; in the experiment on SK-N-MC [10] it was 31%. Further, the outcome in the experiment on HeLa [2], in the experiment with HepG2 [3], with HT-1080 [4], in the experiment with MCF7 [5] and in the experiment with SK-N-MC [6] was Active.
